Experimental data published in ChEMBL document CHEMBL5678805, “Intermittent administration of MEK inhibitor GDC-0973 plus PI3K inhibitor GDC-0941 triggers robust apoptosis and tumor growth inhibition” (Cancer Res, 2012).
Active and inactive are the calls of the source. The rule behind the calls is not given here.

What was measured:
[1] = Antitumor activity against human A375.X1 cells xenografted in mouse assessed as tumor growth inhibition at 15 mg/kg, po administered every third day for 21 days in presence of 4-(2-(1H-indazol-4-yl)-6-((4-(methylsulfonyl)piperazin-1-yl)methyl)thieno[3,2-d]pyrimidin-4-yl)morpholine; format: functional; settings: A375.X1, 504 h, time 21 day, read-out: TGI
Procedure, shortened: (§1)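 Human tumor xenografts in mice. Drugs given orally, as single agents or combined with the PI3K inhibitor. Schedules were daily (QD) or every third day (Q3D) over 21 days. Tumor volume was measured by caliper as (L×W×W)/2. %TGI = 100×[1 − AUC(treatment/d)/AUC(vehicle/d)] from fitted growth curves, with group means. Tumor lysates were immunoblotted for pS6.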

888-mel [2] = assay: Induction of apoptosis in human 888-mel cells assessed as increase in cleaved PARP level incubated for 24 hrs in presence of 4-(2-(1H-indazol-4-yl)-6-((4-(methylsulfonyl)piperazin-1-yl)methyl)thieno[3,2-d]pyrimidin-4-yl)morpholine by immunoblotting analysis; format: functional, cell-based
[3] = biological target: Tyrosine-protein kinase JAK2 (Homo sapiens, UniProt O60674); assay: Inhibition of JAK2 (unknown origin)
[4] = Antiproliferative activity against human Mel 928 cells assessed reduction in cell viability incubated for 4 days in presence of 4-(2-(1H-indazol-4-yl)-6-((4-(methylsulfonyl)piperazin-1-yl)methyl)thieno[3,2-d]pyrimidin-4-yl)morpholine by celltiter-glo assay; format: functional; settings: time 4 day
Procedure, shortened: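 4-day CellTiter-Glo viability read-out on melanoma lines, cells exposed to increasing concentrations of each inhibitor alone and in combination.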

A-375 = assay: Antitumor activity against human A-375 cells harboring BRAF V600E/CDKN2A E61 mutant xenografted in mouse assessed as tumor growth inhibition at 10 mg/kg, po; format: functional; settings: A-375, read-out: TGI
Procedure, shortened: (§2)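 Mice carrying human tumor xenografts dosed orally once daily for 21 consecutive days. Tumor volume measured by calipers as (L×W×W)/2. %TGI = 100×[1 − AUC(treatment/day)/AUC(vehicle/day)], using the area under the fitted growth curve relative to vehicle.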

[5] = biological target: Tyrosine-protein kinase Lck (Homo sapiens, UniProt P06239); assay: Inhibition of Lck (unknown origin)
Chain of Tyrosine-protein kinase Lck (P06239 whole entry): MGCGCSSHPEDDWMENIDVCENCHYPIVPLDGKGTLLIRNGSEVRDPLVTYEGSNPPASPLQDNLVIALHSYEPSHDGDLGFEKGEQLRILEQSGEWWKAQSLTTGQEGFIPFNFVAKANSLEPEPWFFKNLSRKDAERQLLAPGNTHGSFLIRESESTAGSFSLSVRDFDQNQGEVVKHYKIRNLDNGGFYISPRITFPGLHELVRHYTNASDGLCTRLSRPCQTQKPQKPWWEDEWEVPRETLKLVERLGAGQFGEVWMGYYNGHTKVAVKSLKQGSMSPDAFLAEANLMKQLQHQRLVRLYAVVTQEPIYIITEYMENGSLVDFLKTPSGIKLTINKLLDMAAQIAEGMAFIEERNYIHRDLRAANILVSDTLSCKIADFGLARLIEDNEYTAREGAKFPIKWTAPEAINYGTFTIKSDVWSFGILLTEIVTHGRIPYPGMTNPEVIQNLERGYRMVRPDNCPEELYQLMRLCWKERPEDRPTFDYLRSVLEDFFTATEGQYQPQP

[6] = biological target: G protein-coupled receptor kinase 5 (Homo sapiens, UniProt P34947); assay: Inhibition of GRK5 (unknown origin)
DLD-1 = assay: Antitumor activity against human DLD-1 cells xenografted in mouse assessed as tumor growth inhibition at 3 mg/kg, po administered once a day for 21 days in presence of 4-(2-(1H-indazol-4-yl)-6-((4-(methylsulfonyl)piperazin-1-yl)methyl)thieno[3,2-d]pyrimidin-4-yl)morpholine; format: functional; settings: DLD-1, 504 h, time 21 day, read-out: TGI; procedure, shortened: as §1
[7] = biological target: Vascular endothelial growth factor receptor 2 (Homo sapiens, UniProt P35968); assay: Inhibition of KDR (unknown origin)
A2058 [8] = assay: Antitumor activity against human A2058 cells xenografted in mouse assessed as tumor growth inhibition at 6 mg/kg, po administered once a day for 21 days; format: functional; settings: A2058, 504 h, time 21 day, read-out: TGI; procedure, shortened: as §1
NCI-H441 = assay: Antitumor activity against human NCI-H441 cells harboring KRAS G12V/TP53 R158L/MET high mutant xenografted in mouse assessed as tumor growth inhibition at 10 mg/kg, po; format: functional; settings: read-out: TGI
Procedure, shortened: (§3)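 Human tumor xenografts in mice were dosed orally at the indicated mg/kg. Tumor volume was measured with calipers as (L×W×W)/2. %TGI = 100 × [1 − (AUC treatment/d)/(AUC vehicle/d)], using the area under the fitted tumor-growth curve per day for each dose group relative to vehicle.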

[9] = biological target: Epidermal growth factor receptor (Homo sapiens, UniProt P00533); assay: Inhibition of EGFR (unknown origin)
Chain of Epidermal growth factor receptor (P00533 whole entry): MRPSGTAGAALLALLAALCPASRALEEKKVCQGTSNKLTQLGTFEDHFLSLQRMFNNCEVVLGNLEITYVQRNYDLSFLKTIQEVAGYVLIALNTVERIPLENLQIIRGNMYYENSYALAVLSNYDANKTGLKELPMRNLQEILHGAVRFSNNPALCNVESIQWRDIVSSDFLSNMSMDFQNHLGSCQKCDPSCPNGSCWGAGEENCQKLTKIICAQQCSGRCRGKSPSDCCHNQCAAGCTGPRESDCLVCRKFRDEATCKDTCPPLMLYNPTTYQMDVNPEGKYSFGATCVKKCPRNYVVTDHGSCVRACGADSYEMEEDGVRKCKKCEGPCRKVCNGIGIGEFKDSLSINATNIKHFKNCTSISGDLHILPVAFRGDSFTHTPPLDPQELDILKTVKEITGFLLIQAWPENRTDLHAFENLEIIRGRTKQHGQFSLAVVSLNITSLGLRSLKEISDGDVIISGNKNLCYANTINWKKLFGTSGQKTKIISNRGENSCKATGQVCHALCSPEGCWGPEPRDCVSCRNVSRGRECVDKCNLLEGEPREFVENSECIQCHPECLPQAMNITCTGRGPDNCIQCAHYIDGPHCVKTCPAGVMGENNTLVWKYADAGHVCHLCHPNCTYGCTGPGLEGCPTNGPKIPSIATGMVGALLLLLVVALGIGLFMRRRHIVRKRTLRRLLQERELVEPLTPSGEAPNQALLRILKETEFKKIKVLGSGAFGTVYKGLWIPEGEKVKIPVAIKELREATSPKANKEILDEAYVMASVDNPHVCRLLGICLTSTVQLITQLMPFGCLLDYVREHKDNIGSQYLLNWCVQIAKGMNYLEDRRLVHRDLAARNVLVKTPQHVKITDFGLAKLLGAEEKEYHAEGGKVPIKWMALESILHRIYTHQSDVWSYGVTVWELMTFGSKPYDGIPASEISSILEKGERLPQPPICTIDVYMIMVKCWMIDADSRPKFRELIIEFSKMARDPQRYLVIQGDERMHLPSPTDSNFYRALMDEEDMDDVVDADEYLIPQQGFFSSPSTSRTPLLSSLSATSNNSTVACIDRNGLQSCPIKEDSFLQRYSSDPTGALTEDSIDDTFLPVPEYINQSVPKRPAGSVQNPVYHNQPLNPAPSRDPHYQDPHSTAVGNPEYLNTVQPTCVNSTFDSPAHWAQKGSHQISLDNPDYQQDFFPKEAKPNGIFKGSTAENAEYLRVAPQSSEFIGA

[10] = biological target: Serine/threonine-protein kinase PAK 4 (Homo sapiens, UniProt O96013); assay: Inhibition of PAK4 (unknown origin)
Chain of Serine/threonine-protein kinase PAK 4 (O96013 whole entry): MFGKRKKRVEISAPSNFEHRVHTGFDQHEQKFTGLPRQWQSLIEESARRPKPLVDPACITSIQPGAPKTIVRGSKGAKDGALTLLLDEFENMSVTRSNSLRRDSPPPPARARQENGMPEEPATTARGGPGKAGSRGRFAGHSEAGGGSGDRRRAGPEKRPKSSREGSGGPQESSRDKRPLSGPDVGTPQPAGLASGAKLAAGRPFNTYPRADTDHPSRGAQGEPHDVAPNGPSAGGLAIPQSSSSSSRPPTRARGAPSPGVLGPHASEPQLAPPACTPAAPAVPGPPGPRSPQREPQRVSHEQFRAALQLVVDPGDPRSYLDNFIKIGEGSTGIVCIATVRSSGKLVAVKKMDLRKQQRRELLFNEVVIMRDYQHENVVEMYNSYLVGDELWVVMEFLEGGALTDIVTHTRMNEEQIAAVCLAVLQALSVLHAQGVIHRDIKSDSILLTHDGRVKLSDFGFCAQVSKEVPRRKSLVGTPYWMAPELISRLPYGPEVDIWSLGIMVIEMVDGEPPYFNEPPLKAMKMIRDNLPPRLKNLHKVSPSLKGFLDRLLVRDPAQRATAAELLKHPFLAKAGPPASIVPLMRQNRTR

[11] = biological target: Serine/threonine-protein kinase B-raf (Homo sapiens, UniProt P15056); assay: Inhibition of BRAF (unknown origin)
[12] = biological target: Mitogen-activated protein kinase 8 (Homo sapiens, UniProt P45983); assay: Inhibition of JNK1 (unknown origin)
Chain of Mitogen-activated protein kinase 8 (P45983 whole entry): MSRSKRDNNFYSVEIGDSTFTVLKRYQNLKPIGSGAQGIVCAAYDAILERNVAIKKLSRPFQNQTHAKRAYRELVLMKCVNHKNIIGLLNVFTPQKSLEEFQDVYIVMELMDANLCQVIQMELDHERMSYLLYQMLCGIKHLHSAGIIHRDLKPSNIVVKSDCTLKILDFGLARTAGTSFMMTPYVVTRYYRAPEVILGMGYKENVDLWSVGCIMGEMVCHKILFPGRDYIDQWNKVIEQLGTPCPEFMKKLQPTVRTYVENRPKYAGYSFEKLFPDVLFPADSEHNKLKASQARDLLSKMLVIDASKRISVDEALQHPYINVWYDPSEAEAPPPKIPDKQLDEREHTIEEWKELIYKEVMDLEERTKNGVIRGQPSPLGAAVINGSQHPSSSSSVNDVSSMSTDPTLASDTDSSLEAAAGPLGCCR

888-mel [13] = assay: Inhibition of S6 phosphorylation in human 888-mel cells preincubated with compound for 24 hrs followed by compound washout and measured after 2 hrs in presence of 4-(2-(1H-indazol-4-yl)-6-((4-(methylsulfonyl)piperazin-1-yl)methyl)thieno[3,2-d]pyrimidin-4-yl)morpholine by immunoblotting analysis; format: cell-based
DU-145 = assay: Antitumor activity against human DU-145 cells harboring KRAS G12V/LKB1 K178/TP53 P223L/V274F/CDKN2A/MLH1/SMARCA4/ NF1 P2472H/RB1K715 mutant xenografted in mouse assessed as tumor growth inhibition at 10 mg/kg, po; format: functional; settings: read-out: TGI
Procedure, shortened: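 Single-agent dose ranging in human tumor xenograft mice at 2.5, 5 or 10 mg/kg oral. Tumor volume was measured by caliper as (L×W×W)/2. %TGI = 100×[1 − AUC(treatment/d)/AUC(vehicle/d)] from the fitted growth curve per dose group, relative to vehicle.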

NCI-H520 = assay: Antitumor activity against human NCI-H520 cells harboring TP53 W146 and CDKN2A G G45 mutant xenografted in mouse assessed as tumor growth inhibition at 10 mg/kg, po; format: functional; settings: read-out: TGI; procedure, shortened: as §3
[14] = biological target: Serine/threonine-protein kinase PAK 6 (Homo sapiens, UniProt Q9NQU5); assay: Inhibition of PAK6 (unknown origin)
[15] = biological target: Protein kinase C alpha type (Homo sapiens, UniProt P17252); assay: Inhibition of PKC alpha (unknown origin)
[16] = biological target: Serine/threonine-protein kinase WNK2 (Homo sapiens, UniProt Q9Y3S1); assay: Inhibition of WNK2 (unknown origin)
A2058 [17] = assay: Antitumor activity against human A2058 cells harboring BRAF V600E/PTEN L112Q/V175/TP53 V274F mutant xenografted in mouse assessed as tumor growth inhibition at 5 mg/kg, po; format: functional; settings: read-out: TGI; procedure, shortened: as §2
NCI-H2122 = assay: Antitumor activity against human NCI-H2122 cells harboring KRAS […]/LKB1 P281/TP53Q61L/C176Fl/CDKN2A mutant xenografted in mouse assessed as tumor growth inhibition at 10 mg/kg, po; format: functional; settings: read-out: TGI
Procedure, shortened: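 NCI-H2122 (KRAS G12C) NSCLC xenografts in mice were dosed orally once daily for 21 consecutive days. Tumor volume was measured with calipers as (L×W×W)/2, and body weight was tracked. %TGI was derived from the area under the fitted growth curve per day versus vehicle. Group means with SEM were reported.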

888-mel [18] = assay: Inhibition of AKT phosphorylation in human 888-mel cells incubated for 24 hrs in presence of 4-(2-(1H-indazol-4-yl)-6-((4-(methylsulfonyl)piperazin-1-yl)methyl)thieno[3,2-d]pyrimidin-4-yl)morpholine by immunoblotting analysis; format: cell-based
Angiopoietin-1 receptor = Angiopoietin-1 receptor (Homo sapiens, UniProt Q02763); assay: Inhibition of Tie-2 (unknown origin)
Chain of Angiopoietin-1 receptor (Q02763 whole entry): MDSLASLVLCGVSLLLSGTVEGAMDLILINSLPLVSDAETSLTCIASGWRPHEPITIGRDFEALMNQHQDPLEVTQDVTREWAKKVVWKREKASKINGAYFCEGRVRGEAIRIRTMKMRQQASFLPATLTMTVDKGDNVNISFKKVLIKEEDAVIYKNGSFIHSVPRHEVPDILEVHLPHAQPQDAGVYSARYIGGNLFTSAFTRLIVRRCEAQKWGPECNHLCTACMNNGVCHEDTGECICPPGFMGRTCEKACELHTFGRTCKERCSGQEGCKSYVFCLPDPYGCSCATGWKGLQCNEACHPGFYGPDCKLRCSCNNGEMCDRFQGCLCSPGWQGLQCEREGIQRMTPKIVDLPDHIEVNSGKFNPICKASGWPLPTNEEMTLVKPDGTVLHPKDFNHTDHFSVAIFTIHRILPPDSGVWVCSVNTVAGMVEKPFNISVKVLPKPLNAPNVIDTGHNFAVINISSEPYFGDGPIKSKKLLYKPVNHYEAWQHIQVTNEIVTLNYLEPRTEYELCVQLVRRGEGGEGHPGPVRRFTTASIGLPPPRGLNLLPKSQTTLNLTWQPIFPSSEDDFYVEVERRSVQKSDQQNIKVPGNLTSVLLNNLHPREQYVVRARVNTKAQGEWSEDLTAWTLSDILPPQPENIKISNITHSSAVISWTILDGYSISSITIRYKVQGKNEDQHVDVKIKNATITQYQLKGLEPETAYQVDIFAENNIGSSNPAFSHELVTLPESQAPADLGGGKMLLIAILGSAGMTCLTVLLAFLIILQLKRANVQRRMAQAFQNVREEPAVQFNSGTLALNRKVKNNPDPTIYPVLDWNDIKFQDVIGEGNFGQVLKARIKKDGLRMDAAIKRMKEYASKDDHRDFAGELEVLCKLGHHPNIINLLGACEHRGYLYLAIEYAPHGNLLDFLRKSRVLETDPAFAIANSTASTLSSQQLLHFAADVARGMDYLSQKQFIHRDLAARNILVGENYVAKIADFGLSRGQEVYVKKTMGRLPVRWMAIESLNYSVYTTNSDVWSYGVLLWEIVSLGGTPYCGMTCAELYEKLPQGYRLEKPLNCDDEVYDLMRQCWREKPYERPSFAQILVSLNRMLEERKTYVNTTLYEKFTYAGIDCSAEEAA

[19] = biological target: Mitogen-activated protein kinase 1 (Homo sapiens, UniProt P28482); assay: Inhibition of ERK2 (unknown origin)
Chain of Mitogen-activated protein kinase 1 (P28482 whole entry): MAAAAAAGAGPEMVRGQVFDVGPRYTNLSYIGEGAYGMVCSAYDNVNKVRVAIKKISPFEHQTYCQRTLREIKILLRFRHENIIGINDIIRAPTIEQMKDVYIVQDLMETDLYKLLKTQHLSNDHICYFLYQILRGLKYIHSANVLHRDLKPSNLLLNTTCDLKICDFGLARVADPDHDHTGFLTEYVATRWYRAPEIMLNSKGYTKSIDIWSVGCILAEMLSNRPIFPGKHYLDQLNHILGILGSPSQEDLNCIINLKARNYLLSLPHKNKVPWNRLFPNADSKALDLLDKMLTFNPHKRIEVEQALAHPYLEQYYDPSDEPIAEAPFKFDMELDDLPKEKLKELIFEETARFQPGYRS

## O=C(c1ccc(F)c(F)c1Nc1ccc(I)cc1F)N1CC(O)([C@@H]2CCCCN2)C1 [COBIMETINIB]
[1]
  inhibition in vivo at 15 mg/kg: 122%
888-mel [2]
  Activity: Active
[3]
  IC50: > 10 µM
[4]
  Activity: 60%
A-375
  inhibition in vivo at 10 mg/kg: 122%
[5]
  IC50: > 10 µM
[6]
  IC50: > 10 µM
DLD-1
  inhibition in vivo at 3 mg/kg: 88%
[7]
  IC50: > 10 µM
A2058 [8]
  inhibition in vivo at 6 mg/kg: 44%
NCI-H441
  inhibition in vivo at 10 mg/kg: 85%
[9]
  IC50: > 10 µM
[10]
  IC50: > 10 µM
[11]
  IC50: > 10 µM
[12]
  IC50: > 10 µM
888-mel [13]
  inhibition: Active
DU-145
  inhibition in vivo at 10 mg/kg: 77%
NCI-H520
  inhibition in vivo at 10 mg/kg: 21%
[14]
  IC50: > 10 µM
[15]
  IC50: > 10 µM
[16]
  IC50: > 10 µM
A2058 [17]
  inhibition in vivo at 5 mg/kg: 12.7%
NCI-H2122
  inhibition in vivo at 10 mg/kg: 80%
888-mel [18]
  inhibition: Active
Angiopoietin-1 receptor
  IC50: > 10 µM
[19]
  IC50: > 10 µM
